Results as given in ChEMBL document CHEMBL2176966, “Discovery of 6,7-dihydro-5H-pyrrolo[2,3-a]pyrimidines as orally available G protein-coupled receptor 119 agonists” (J Med Chem, 2012).
Active and inactive are the calls of the source. The calls are words filed in the database; no cut-off is given here.

Legend:
[1] = system: Mus musculus; test: Increase in GLP-1 level in GPR119 knockout mouse at 30 mg/kg, po after 60 mins by electrochemiluminescence assay; assay type: functional, organism-based; parameters: dose 30 mg/kg
Summary of the method: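 Wild-type and GPR119 knockout mice, fasted overnight, received vehicle (0.5% HPMC/0.1% Tween80) or 30 mg/kg by oral gavage at 10 mL/kg. At 60 min, blood was taken by cardiac puncture under isoflurane into chilled K2-EDTA tubes with DPP-4 inhibitor and aprotinin (250 KIU/mL). Plasma was spun at 4 °C and stored at −80 °C. Total GLP-1 was measured by electrochemiluminescence immunoassay; n = 10.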

[2] = target: T1, Glucose-dependent insulinotropic receptor (Homo sapiens, UniProt Q8TDV5); test: Agonist activity at human GPR119 receptor expressed in CHO-K1 cells co-expressing 6CRE-luciferase gene after 5 hrs by luciferase reporter gene assay; assay type: functional, cell-based; conditions: read-out: pEC50 (converted)
T1 sequence (Q8TDV5 whole entry): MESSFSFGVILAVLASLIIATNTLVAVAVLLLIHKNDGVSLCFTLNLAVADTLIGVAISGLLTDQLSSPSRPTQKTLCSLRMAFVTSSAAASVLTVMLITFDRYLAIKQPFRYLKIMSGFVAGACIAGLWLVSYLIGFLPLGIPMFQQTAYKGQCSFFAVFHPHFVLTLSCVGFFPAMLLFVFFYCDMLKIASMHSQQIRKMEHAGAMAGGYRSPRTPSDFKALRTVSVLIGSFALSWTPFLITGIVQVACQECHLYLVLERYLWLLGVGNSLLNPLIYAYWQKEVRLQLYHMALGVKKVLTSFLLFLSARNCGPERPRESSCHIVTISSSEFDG

[3] = system: PCC; test: Induction of GLP1 secretion in C57BL/6 mouse PCC cells at 0.1 to 1 uM after 24 hrs; assay type: functional, cell-based
Summary of the method: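 Primary colonic crypts were isolated from mouse colon by three 15 min, 37 °C digests with collagenase II, dispase I, DNase I and hyaluronidase, then pooled and washed. Crypts were seeded on Matrigel-coated plates in high-glucose DMEM with 10% FBS and allowed to attach for 24 h. GLP-1 secretion was then assayed as for GLUTag cells (2 h KRB exposure, electrochemiluminescent active GLP-1 immunoassay).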

[4] = Oral bioavailability in mouse at 30 mg/kg; assay type: ADME, organism-based; conditions: in vivo
[5] = system: Rattus norvegicus; test: Antihyperglycemic activity in Sprague-Dawley rat assessed as reduction of acetaminophen AUC (0 to 2 hrs) at 10 mg/kg, po relative to control; assay type: functional; parameters: scale not given: the % may be the effect or the level left
Summary of the method: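 Male Sprague-Dawley rats, fasted overnight, dosed orally at 10 mL/kg in 0.5% HPMC/0.1% Tween80 (vehicle or compound) at −120 min. Pramlintide (15 μg) was given to a positive-control cohort at −15 min. Baseline plasma was taken at time 0, then acetaminophen (65 mg) by gavage. The plasma acetaminophen concentration–time profile was followed for 3 h; AUC 0–2 h was compared with vehicle.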

[6] = organism: Rattus norvegicus; test: Potentiation of 3 mM of glucose-induced insulin secretion in rat islet at 0.3 uM
[7] = Cmax in rat at 30 mg/kg; assay type: ADME, organism-based; parameters: dose 30 mg/kg; conditions: in vivo

Question: For CC(C)OC(=O)N1CCC(Oc2ncnc3c2CCN3c2ccc(S(C)(=O)=O)cc2F)CC1, which Activity [1] is on record?
Answer: inactive

Question: And the EC50 [2]?
Answer: 50.1 nM

Question: What about the Activity [3] of the same molecule?
Answer: Active

Question: What about the bioavailability [4] of the same molecule?
Answer: 40%

Question: And the Activity [5]?
Answer: 27%

Question: And the Activity [6]?
Answer: inactive

Question: And the Cmax [7]?
Answer: 9 µM
